Data as given in ChEMBL document CHEMBL2331458, “Examination of the mode of action of the almiramide family of natural products against the kinetoplastid parasite Trypanosoma brucei” (J Nat Prod, 2013).
Calls of active or inactive are those of the source. No cut-off for these calls is given here. Starred links: 1 amine or outer side, 2 acyl side, 3 side chain; linkers in the order of their positions; H or OH if unused. Non-standard residues stand in square brackets, D forms with d. Residues, ends and D or L forms follow the SMILES beside them. *: point of attachment. BODIPY(FL) = CC1=CC(C)=[N+]2C1=Cc1ccc(CCC(=O)*)n1[B-]2(F)F; Ethylenediamine = C(CN[*:2])N[*:1]; NMeF = CN[C@@H](Cc1ccccc1)C(=O)O; X1 = CN(CCCCCCCCC(=O)[*:2])[*:1]; Oct(7)enoyl = C=CCCCCCC(=O)*; NMeV = CN[C@H](C(=O)O)C(C)C; NMeA = CN[C@@H](C)C(=O)O

Tests used:
[1] = system: Trypanosoma brucei brucei; assay: Binding affinity to Trypanosoma brucei brucei 427-221 kinetoplast DNA at 5 uM after 1 hr by DAPI staining method
Summary of the method: (§1)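 Procyclic trypanosomes spread on glass, dried, fixed in 70% EtOH, then permeabilized in PBS/0.2% Triton for 20 min and blocked in PBS/0.5% gelatin. Anti-aldolase (1:500, 1 h) marked glycosomes. Cells were then stained 1 h with probe (5 or 50 µM) plus Alexa 594 anti-rabbit and 100 ng/mL DAPI. Imaged by epifluorescence at 100× oil.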

[2] = system: Trypanosoma brucei brucei; assay: Binding affinity to Trypanosoma brucei brucei 427-221 PEX11 at 50 uM by […] staining method; summary of the method: as §1
[3] = system: Trypanosoma brucei brucei; assay: Antiparasitic activity against Trypanosoma brucei brucei 427-221 assessed as growth inhibition up to 3.1 uM after 48 hrs by cellTiter-Glo assay; assay type: functional, organism-based
Summary of the method: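 T. b. brucei 427-221 bloodstream forms, grown in HMI-9 with 10% FBS and 10% Serum Plus at 37 °C, 5% CO2. Seeded at 2×10^4/mL with DMSO-serially diluted compound (1% DMSO final) for 48 h. Thimerosal 2 µM final served as positive control. Viability read by CellTiter-Glo ATP luminescence; % inhibition normalized to controls, IC50 by curve fit.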

[4] = Drug uptake in Trypanosoma brucei brucei 427-221 nucleus at 5 uM after 1 hr by DAPI staining method; assay type: ADME; summary of the method: as §1
[5] = Drug uptake in Trypanosoma brucei brucei 427-221 cytosol at 5 uM after 1 hr by DAPI staining method; assay type: ADME; summary of the method: as §1
[6] = Drug uptake in 120 hrs post fertilized zebrafish embryo intestinal tract at 1 to 270 uM after 3 hrs by confocal microscopic analysis; assay type: ADME, Danio rerio; conditions: in vivo
Summary of the method: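 Zebrafish embryos at 48 and 120 h post fertilization were incubated with fluorescent probe or fluorophore control in methylene blue-free egg water at 270, 90, 30 and 0 µM, three embryos per treatment. Localization was imaged by confocal microscopy after 3 h.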

[7] = system: Trypanosoma brucei brucei; assay: Binding affinity to Trypanosoma brucei brucei 427-221 GIM5 at 50 uM by […] staining method; summary of the method: as §1

SMILES: C=CCCCCCC(=O)N(C)[C@H](C(=O)N(C)[C@H](C(=O)N(C)[C@H](C(=O)N(C)[C@@H](C)C(=O)N(C)[C@@H](Cc1ccccc1)C(=O)N(C)CCCCCCCCC(=O)NCCNC(=O)CCC1=[N+]2C(=Cc3c(C)cc(C)n3[B-]2(F)F)C=C1)C(C)C)C(C)C)C(C)C ({Oct(7)enoyl}-[NMeV][NMeV][NMeV][NMeA][NMeF][X1]-{Ethylenediamine-BODIPY(FL)})
- Activity [1]: inactive
- Activity [2]: Active
- Activity [3]: Active
- Drug uptake [4]: Not Active
- Drug uptake [5]: Active
- Drug uptake [6]: Not Active
- Activity [7]: Active
